Laboratory results from ChEMBL document CHEMBL6078712, “Triterpenoid phthalimides as selective anti-cancer agents targeting mitochondrial apoptosis” (Eur J Med Chem, 2025).
Activity calls are given as the source filed them. The rule behind the calls is not given here.

Columns and labels:
[1] = Stability in human plasma assessed as compound remaining at 2 uM incubated for 15 mins by RF-MS analysis; type: ADME, cell-free; conditions: read-out: Stability
Procedure, shortened: (§1)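 Human plasma stability, plasma protein binding and liver microsome stability, each run in triplicate. Error deviations below 10 %.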

CCRF-CEM [2] = assay: Induction of cell cycle arrest in human CCRF-CEM cells assessed as downregulation of AKT phosphorylation at 5 times IC50 incubated for 24 hrs by Western blotting analysis; type: functional, cell-based
Procedure, shortened: (§2)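 30 µg protein per lane on SDS-PAGE, transferred to nitrocellulose, blocked in 5 % BSA/TBS-Tween. Primary antibodies overnight at 4 °C (Akt, P-Akt Ser473, STAT-3, caspase-3, PARP, cyclin D, cyclin A, Bcl-xL, Bak, Bid, Bim), then HRP secondary and ECL detection. GAPDH as loading control.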

CCRF-CEM [3] = assay: Induction of apoptosis in human CCRF-CEM cells assessed as viable cells at 5 times IC50 incubated for 24 hrs by Annexin V-FITC and PI staining based flow cytometric analysis (reference value: 97.4 %); type: functional
Procedure, shortened: (§3)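 Washed in Ca2+-containing binding buffer, then stained 15 min at room temperature in the dark with Annexin V-FITC and propidium iodide (PI at half the kit-recommended level). Read at once by flow cytometry with a 488 nm laser, ≥10,000 cells. Debris excluded; quadrants viable, early apoptotic, late apoptotic/necrotic, necrotic. Three independent experiments.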

CCRF-CEM [4] = assay: Induction of cell cycle arrest in human CCRF-CEM cells assessed as downregulation of Cyclin D expression at 5 times IC50 incubated for 24 hrs by Western blotting analysis; type: functional, cell-based; procedure, shortened: as §2
CCRF-CEM [5] = assay: Inhibition of DNA synthesis in human CCRF-CEM cells at 1 times IC50 incubated for 24 hrs by BrdU incorporation based flow cytometry; type: functional
Procedure, shortened: (§4)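 Fixed in ice-cold 70 % ethanol, DNA denatured in 2 M HCl for 30 min, neutralised with borax. Stained with anti-BrdU plus FITC secondary, then PI/RNase A for 1 h. Flow cytometry; % BrdU-positive cells.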

CCRF-CEM [6] = assay: Induction of apoptosis in human CCRF-CEM cells assessed as upregulation of BID expression at 1 to 5 times IC50 incubated for 24 hrs by Western blotting analysis; type: functional, cell-based; procedure, shortened: as §2
CCRF-CEM [7] = assay: Induction of apoptosis in human CCRF-CEM cells assessed as necrotic cells at 1 times IC50 incubated for 24 hrs by Annexin V-FITC and PI staining based flow cytometric analysis (reference value: 0.4 %); type: functional; procedure, shortened: as §3
CCRF-CEM [8] = assay: Induction of apoptosis in human CCRF-CEM cells assessed as late apoptotic cells at 5 times IC50 incubated for 24 hrs by Annexin V-FITC and PI staining based flow cytometric analysis (reference value: 0.4 %); type: functional; procedure, shortened: as §3
CEM-DNR = assay: Cytotoxicity against human CEM-DNR cells assessed as inhibition of cell growth incubated for 72 hrs by MTS assay; type: functional, cell-based
Procedure, shortened: (§5)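 MTS assay on eight human cancer lines and two non-tumour fibroblast lines. IC50 is the concentration that inhibits cell growth by 50 %. SD typically up to 15 % of the mean.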

[9] = Metabolic stability in human liver microsomes assessed as parent compound remaining at 2 uM incubated for 15 mins in presence of NADPH by RF-MS analysis; type: ADME, Microsome; conditions: read-out: Stability; procedure, shortened: as §1
CCRF-CEM [10] = assay: Induction of apoptosis in human CCRF-CEM cells assessed as downregulation of BCL-XL expression at 5 times IC50 incubated for 24 hrs by Western blotting analysis; type: functional, cell-based; procedure, shortened: as §2
[11] = Cytotoxicity against human K562-Tax cells assessed as inhibition of cell growth incubated for 72 hrs by MTS assay; type: functional, cell-based; procedure, shortened: as §5
CCRF-CEM [12] = assay: Inhibition of RNA synthesis in human CCRF-CEM cells at 5 times IC50 incubated for 24 hrs by BrU incorporation based flow cytometry; type: functional
Procedure, shortened: (§6)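 Fixed in 1 % paraformaldehyde/0.05 % NP-40 (15 min at room temperature, then 4 °C overnight). Stained with cross-reacting anti-BrdU plus FITC secondary (45 min each), then PI/RNase A. Flow cytometry; % BrU-positive cells.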

Mitochondrial membrane = assay: Induction of mitochondrial membrane potential depolarization in human CCRF-CEM cells assessed as fold increase in fluorescence intensity incubated for 24 hrs by JC-1 staining based flow cytometry; type: cell membranes
A549 = assay: Cytotoxicity against human A549 cells assessed as inhibition of cell growth incubated for 72 hrs by MTS assay; type: functional, cell-based; conditions: A549, 72 h; procedure, shortened: as §5
CCRF-CEM [13] = assay: Cytotoxicity against human CCRF-CEM cells assessed as inhibition of cell growth incubated for 72 hrs by MTS assay; type: functional, cell-based; procedure, shortened: as §5
[14] = Metabolic stability in human liver microsomes assessed as parent compound remaining at 2 uM incubated for 30 mins in presence of NADPH by RF-MS analysis; type: ADME, Microsome; conditions: read-out: Stability; procedure, shortened: as §1
CCRF-CEM [15] = assay: Induction of apoptosis in human CCRF-CEM cells assessed as downregulation of caspase-3 expression at 5 times IC50 incubated for 24 hrs by Western blotting analysis; type: functional, cell-based; procedure, shortened: as §2
[16] = Cytotoxicity against human BJ cells assessed as inhibition of cell growth incubated for 72 hrs by MTS assay; type: toxicity, cell-based; procedure, shortened: as §5
[17] = Plasma protein binding in human assessed as fraction bound at 10 uM incubated for 4 hrs by rapid equilibrium dialysis based RF-MS analysis; type: ADME, cell-free; conditions: read-out: PPB (converted); procedure, shortened: as §1
CCRF-CEM [18] = assay: Inhibition of DNA synthesis in human CCRF-CEM cells at 5 times IC50 incubated for 24 hrs by BrdU incorporation based flow cytometry; type: functional; procedure, shortened: as §4
[19] = Stability in human plasma assessed as compound remaining at 2 uM incubated for 60 mins by RF-MS analysis; type: ADME, cell-free; conditions: read-out: Stability; procedure, shortened: as §1
HCT-116 = assay: Cytotoxicity against human HCT-116 cells assessed as inhibition of cell growth incubated for 72 hrs by MTS assay; type: functional, cell-based; conditions: HCT-116, 72 h; procedure, shortened: as §5
[20] = Metabolic stability in human liver microsomes assessed as parent compound remaining at 2 uM incubated for 60 mins in presence of NADPH by RF-MS analysis; type: ADME, Microsome; conditions: read-out: Stability; procedure, shortened: as §1
CCRF-CEM [21] = assay: Inhibition of RNA synthesis in human CCRF-CEM cells at 1 times IC50 incubated for 24 hrs by BrU incorporation based flow cytometry; type: functional; procedure, shortened: as §6
CCRF-CEM [22] = assay: Induction of cell cycle arrest in human CCRF-CEM cells assessed as downregulation of Cyclin A expression at 5 times IC50 incubated for 24 hrs by Western blotting analysis; type: functional, cell-based; procedure, shortened: as §2
CCRF-CEM [23] = assay: Induction of cell cycle arrest in human CCRF-CEM cells assessed as increase in accumulation of G0/G1 phase at 1 times IC50 incubated for 24 hrs by RNase/PI staining based flow cytometry; type: functional
Procedure, shortened: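 Propidium iodide staining and flow cytometry with a 488 nm laser, ≥10,000 intact cells. Phase proportions compared with untreated cells; SEM of three independent experiments.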

CCRF-CEM [24] = assay: Induction of apoptosis in human CCRF-CEM cells assessed as early apoptotic cells at 1 times IC50 incubated for 24 hrs by Annexin V-FITC and PI staining based flow cytometric analysis (reference value: 2.1 %); type: functional; procedure, shortened: as §3
CCRF-CEM [25] = assay: Induction of cell cycle arrest in human CCRF-CEM cells assessed as downregulation of total STAT3 expression at 5 times IC50 incubated for 24 hrs by Western blotting analysis; type: functional, cell-based; procedure, shortened: as §2
CCRF-CEM [26] = assay: Induction of apoptosis in human CCRF-CEM cells assessed as early apoptotic cells at 5 times IC50 incubated for 24 hrs by Annexin V-FITC and PI staining based flow cytometric analysis (reference value: 2.1 %); type: functional; procedure, shortened: as §3

- remaining at 0.25 h, 2 µM [1]: 97%
- remaining at 0.25 h, 2 µM [9]: 99%
- Activity (Mitochondrial membrane): Dose-dependent-effect
- remaining at 0.5 h, 2 µM [14]: 99%
- fraction unbound at 4 h, 10 µM [17]: 0.121
- remaining at 1 h, 2 µM [19]: 92%
- remaining at 1 h, 2 µM [20]: 81%
SMILES: CC(=O)O[C@H]1CC[C@]2(C)[C@H]3CC[C@@H]4[C@H]5[C@H](c6cc7c(c(-c8ccccc8)c6)C(=O)N(c6cc[nH]n6)C7=O)CC[C@]5(C(=O)O)CC[C@@]4(C)[C@]3(C)CC[C@H]2C1(C)C
- Activity (CCRF-CEM [2]): Active
- Activity (CCRF-CEM [3]): 86.5%
- Activity (CCRF-CEM [4]): Active
- inhibition (INH) (CCRF-CEM [5]): 23.6%
- Activity (CCRF-CEM [6]): Active
- Activity (CCRF-CEM [7]): 0%
- Activity (CCRF-CEM [8]): 5.5%
- IC50 (CEM-DNR): 11.5 µM
- Activity (CCRF-CEM [10]): Active
- IC50 [11]: 13.3 µM
- inhibition (INH) (CCRF-CEM [12]): 47.4%
- IC50 (A549): 18.9 µM
- IC50 (CCRF-CEM [13]): 5.13 µM
- Activity (CCRF-CEM [15]): Active
- IC50 at 72 h [16]: 31.8 µM
- inhibition (INH) (CCRF-CEM [18]): 9.9%
- IC50 (HCT-116): 9.54 µM
- inhibition (INH) (CCRF-CEM [21]): 23.8%
- Activity (CCRF-CEM [22]): Active
- Activity (CCRF-CEM [23]): Active; Slight Increased Activity Observed
- Activity (CCRF-CEM [24]): 4.8%
- Activity (CCRF-CEM [25]): Active
- Activity (CCRF-CEM [26]): 7.9%
